Assay results reported in ChEMBL document CHEMBL4431385, “Substituted tetracyclic indole core derivatives of HCV NS5A inhibitor MK-8742” (Bioorg Med Chem Lett, 2016).
Where a chain is given by its changes, count along the chain named.

Assays:
[1] = molecular target: T1, Nonstructural protein 5A (Hepatitis C virus) (UniProt Q5L478); test: Inhibition of HCV GT2b NS5A assessed as suppression of replicon RNA level by real-time PCR analysis; conditions: Hepatitis C virus subtype 2b
T1 sequence (whole entry): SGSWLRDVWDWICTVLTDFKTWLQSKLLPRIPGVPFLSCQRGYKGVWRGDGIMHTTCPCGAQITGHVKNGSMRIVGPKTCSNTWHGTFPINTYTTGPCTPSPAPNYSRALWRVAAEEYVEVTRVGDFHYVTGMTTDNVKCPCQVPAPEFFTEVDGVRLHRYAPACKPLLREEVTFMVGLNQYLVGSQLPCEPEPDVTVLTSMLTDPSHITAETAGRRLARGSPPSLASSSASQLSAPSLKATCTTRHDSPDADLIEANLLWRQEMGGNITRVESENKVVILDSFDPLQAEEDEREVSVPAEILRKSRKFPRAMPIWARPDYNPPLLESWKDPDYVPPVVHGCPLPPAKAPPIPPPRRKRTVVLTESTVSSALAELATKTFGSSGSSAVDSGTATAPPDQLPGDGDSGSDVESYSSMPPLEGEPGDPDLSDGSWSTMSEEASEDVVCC
Summary of the method: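 GT2b replicon, which carries the naturally occurring NS5A 31M resistance-associated variant; potency given as EC90 in nM.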

[2] = molecular target: T1, Nonstructural protein 5A (Hepatitis C virus); test: Inhibition of HCV GT2a NS5A assessed as suppression of replicon RNA level by real-time PCR analysis; conditions: Hepatitis C virus subtype 2a
[3] = molecular target: T1, Nonstructural protein 5A (Hepatitis C virus); test: Inhibition of HCV GT1a NS5A assessed as suppression of replicon RNA level by real-time PCR analysis; conditions: Hepatitis C virus subtype 1a
[4] = molecular target: T1, Nonstructural protein 5A (Hepatitis C virus); test: Inhibition of HCV GT4a NS5A assessed as suppression of replicon RNA level by real-time PCR analysis; conditions: Hepatitis C virus subtype 4a
[5] = system: T2, Nonstructural protein 5A (Hepatitis C virus), Q5L478 [Y93H]; test: Inhibition of HCV GT1a NS5A Y93H mutant assessed as suppression of replicon RNA level by real-time PCR analysis; conditions: Hepatitis C virus subtype 1a
T2 sequence (whole entry): T1 sequence (whole entry) with Y93H

[6] = molecular target: T1, Nonstructural protein 5A (Hepatitis C virus); test: Inhibition of HCV GT1b NS5A assessed as suppression of replicon RNA level by real-time PCR analysis; conditions: Hepatitis C virus subtype 1b
[7] = system: Hepatitis C virus subtype 1a; test: Selectivity ratio of EC90 for HCV GT1a NS5A Y93H mutant to EC90 for HCV GT1a NS5A
[8] = system: Nonstructural protein 5A (Hepatitis C virus), Q5L478 [UNDEFINED MUTATION]; test: Inhibition of HCV GT1a NS5A L31V mutant assessed as suppression of replicon RNA level by real-time PCR analysis; conditions: Hepatitis C virus subtype 1a
[9] = molecular target: T1, Nonstructural protein 5A (Hepatitis C virus); test: Inhibition of HCV GT3a NS5A assessed as suppression of replicon RNA level by real-time PCR analysis; conditions: Hepatitis C virus subtype 3a
[10] = Clearance in Sprague-Dawley rat at 10 mg/kg, po or 2 mg/kg, iv; format: ADME, organism-based; conditions: in vivo
Summary of the method: (§1)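 Male Sprague–Dawley rats got an IV dose of 2 mg/kg in 60% PEG200 and a PO dose of 10 mpk in 10% TWEEN. Reported values are PO AUC (µM h), PO Cmax (µM), T1/2 (h), clearance (ml/min/kg) and oral bioavailability F (%).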

[11] = AUC in Sprague-Dawley rat at 10 mg/kg, po; format: ADME, organism-based; conditions: in vivo; summary of the method: as §1
[12] = Oral bioavailability in Sprague-Dawley rat at 10 mg/kg; format: ADME, organism-based; conditions: in vivo; summary of the method: as §1
[13] = Cmax in Sprague-Dawley rat at 10 mg/kg, po; format: ADME, organism-based; set-up: dose 10 mg/kg, route oral; conditions: in vivo; summary of the method: as §1
[14] = Half life in Sprague-Dawley rat at 10 mg/kg, po or 2 mg/kg, iv; format: ADME, organism-based; conditions: in vivo; summary of the method: as §1
[15] = AUC in Sprague-Dawley rat at 5 mg/kg, po; format: ADME, organism-based; conditions: in vivo
Summary of the method: (§2)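 Male Sprague–Dawley rats got IV dosing at 2 mg/kg in 60% PEG200 and PO dosing at 5 mpk in either 0.5% MC or 10% TWEEN, depending on compound. The readouts are PO AUC (µM h), PO Cmax (µM), T1/2 (h), Cl (ml/min/kg) and F (%).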

[16] = Cmax in Sprague-Dawley rat at 5 mg/kg, po; format: ADME, organism-based; set-up: dose 5 mg/kg, route oral; conditions: in vivo; summary of the method: as §2
[17] = Half life in Sprague-Dawley rat at 5 mg/kg, po or 2 mg/kg, iv; format: ADME, organism-based; conditions: in vivo; summary of the method: as §2
[18] = system: Hepatitis C virus subtype 1a; test: Selectivity ratio of EC90 for HCV GT1a NS5A L31V mutant to EC90 for HCV GT1a NS5A
[19] = Selectivity ratio of EC90 for HCV GT2b NS5A to EC90 for HCV GT1a NS5A
[20] = Oral bioavailability in Sprague-Dawley rat at 5 mg/kg; format: ADME, organism-based; conditions: in vivo; summary of the method: as §2
[21] = Clearance in Sprague-Dawley rat at 5 mg/kg, po or 2 mg/kg, iv; format: ADME, organism-based; conditions: in vivo; summary of the method: as §2

Structure (SMILES)	EC90 [1] [nM]	EC90 [2] [nM]	EC90 [3] [nM]	EC90 [4] [nM]	EC90 [5] [nM]	EC90 [6] [nM]	EC90 [8] [nM]	EC90 [9] [nM]	further results
COC(=O)N[C@H](C(=O)N1C[C@H](F)C[C@H]1c1ncc(-c2cc(F)c3c(c2)OC(c2ccccc2)n2c-3cc3cc(-c4cnc([C@@H]5C[C@@H](F)CN5C(=O)[C@@H](NC(=O)OC)C(C)C)[nH]4)ccc32)[nH]1)C(C)C (mixture of isomers)	72	0.2	0.005	0.1	0.08	0.003	9	0.8	Selectivity ratio [7]: 16
COC(=O)N[C@H](C(=O)N1CCC[C@H]1c1ncc(-c2cc(F)c3c(c2)OC(c2cccc(OC)c2)n2c-3cc3cc(-c4cnc([C@@H]5CCCN5C(=O)[C@@H](NC(=O)OC)C(C)C)[nH]4)ccc32)[nH]1)C(C)C (stereo partly specified)	6	–	0.01	–	6	–	0.2	0.07	clearance [10]: 10 mL/min/kg; AUC [11]: 2.1 µM·h; bioavailability [12]: 12%; Cmax [13]: 240 nM; half-life [14]: 5.9 h
COC(=O)N[C@H](C(=O)N1CCC[C@H]1c1ncc(-c2ccc3c(c2)OC(c2cccc(OC)c2)n2c-3cc3cc(-c4cnc([C@@H]5CCCN5C(=O)[C@@H](NC(=O)OC)C(C)C)[nH]4)ccc32)[nH]1)C(C)C (stereo partly specified)	2	–	0.005	–	8	–	0.2	0.1	AUC [15]: 0.51 µM·h; Cmax [16]: 100 nM; half-life [17]: 4.3 h
COC(=O)N[C@H](C(=O)N1CCC[C@H]1c1ncc(-c2cc(F)c3c(c2)OC(c2cc(Cl)cc(OC)c2)n2c-3cc3cc(-c4cnc([C@@H]5CCCN5C(=O)[C@@H](NC(=O)OC)C(C)C)[nH]4)ccc32)[nH]1)C(C)C (stereo partly specified)	0.7	–	0.01	–	3	–	0.1	0.1	clearance [10]: 8 mL/min/kg; AUC [11]: 0.75 µM·h; Selectivity ratio [7]: 300; Selectivity ratio [18]: 10; Selectivity ratio [19]: 70; bioavailability [12]: 3%; Cmax [13]: 100 nM; half-life [14]: 5.2 h
COC(=O)N[C@H](C(=O)N1CCC[C@H]1c1ncc(-c2ccc3c(c2)cc2n3[C@H](c3ccccc3)Oc3c-2ccc(-c2cnc([C@@H]4CCCN4C(=O)[C@@H](NC(=O)OC)C(C)C)[nH]2)c3F)[nH]1)C(C)C	> 100	0.4	0.04	1	> 100	0.003	36	> 10	–
COC(=O)N[C@H](C(=O)N1CCC[C@H]1c1ncc(-c2ccc3c(c2)c(F)c2n3C(c3ccccc3)Oc3cc(-c4cnc([C@@H]5C[C@@H](F)CN5C(=O)[C@@H](NC(=O)OC)C(C)C)[nH]4)ccc3-2)[nH]1)C(C)C (stereo partly specified)	33	0.003	0.002	0.04	2	0.001	1	0.2	–
COC(=O)N[C@H](C(=O)N1CCC[C@H]1c1ncc(-c2cc(F)c3c(c2)O[C@@H](c2ccccc2)n2c-3cc3cc(-c4cnc([C@@H]5CCCN5C(=O)[C@@H](NC(=O)OC)C(C)C)[nH]4)ccc32)[nH]1)C(C)C	18	0.15	0.005	0.04	34	0.003	0.4	0.4	bioavailability [20]: 33%; AUC ([15]; Sprague-Dawley, read-out: AUC): 2.8 µM·h; clearance [21]: 11 mL/min/kg; Cmax [16]: 330 nM; half-life [17]: 3.6 h
COC(=O)N[C@H](C(=O)N1CCC[C@H]1c1ncc(-c2ccc3c(c2)OCn2c-3c(C3CC3)c3cc(-c4cnc([C@@H]5CCCN5C(=O)[C@@H](NC(=O)OC)C(C)C)[nH]4)ccc32)[nH]1)C(C)C	122	0.005	0.03	0.3	100	0.004	8	10	–
COC(=O)N[C@H](C(=O)N1CCC[C@H]1c1ncc(-c2ccc3c(c2)O[C@@H](c2ccccc2)n2c-3c(F)c3cc(-c4cnc([C@@H]5CCCN5C(=O)[C@@H](NC(=O)OC)C(C)C)[nH]4)ccc32)[nH]1)C(C)C	15	0.004	0.007	0.06	25	0.007	0.7	0.3	–
COC(=O)N[C@H](C(=O)N1CCC[C@H]1c1ncc(-c2ccc3c(c2)OCn2c-3cc3cc(-c4cnc([C@@H]5CCCN5C(=O)[C@@H](NC(=O)OC)C(C)C)[nH]4)c(F)cc32)[nH]1)C(C)C	150	0.02	0.007	0.2	77	0.007	68	5	–
COC(=O)N[C@H](C(=O)N1C[C@H](F)C[C@H]1c1ncc(-c2ccc3c(c2)OC(c2ccccc2)n2c-3cc3cc(-c4cnc([C@@H]5C[C@@H](F)CN5C(=O)[C@@H](NC(=O)OC)C(C)C)[nH]4)ccc32)[nH]1)C(C)C (mixture of isomers)	63	0.7	0.01	0.2	2	0.004	10	2	–
